Our source for the Change, Relative potency and IC50 values is ChEMBL document CHEMBL1125183, “3-Hydroxy-3-methylglutaryl-coenzyme a reductase inhibitors. 7. Modification of the hexahydronaphthalene moiety of simvastatin: 5-oxygenated and 5-oxa derivatives” (J Med Chem, 1991).

In general, IC50 refers to the concentration that inhibits the measured activity by half. Low values mean greater potency in that assay, high ones weaker potency in that assay.

Data set [1] has as its system Canis familiaris. Kind of data set: Inhibition of cholesterol synthesis in cholestyramine-primed dogs at 4 mg/kg per day dose in Dog-1. In kind it is functional, Canis lupus familiaris. In a few lines:
(§1)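 Male beagles were fed a low-cholesterol semisynthetic diet once daily, with 12 g cholestyramine per day in the diet. Pretreatment plasma cholesterol was established, then one dog per compound received 4 mg/kg mixed into the diet for 21 days and was then crossed over to the lovastatin control at the same dose for 2-3 weeks. Jugular blood was taken twice weekly. Plasma cholesterol was measured colorimetrically (Liebermann-Burchard) after extraction and saponification and reported as % change from the resin-treated state.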

Data set [2] relates to Canis familiaris. The data set is described as follows: Inhibition of cholesterol synthesis in cholestyramine-primed dogs at 4 mg/kg per day dose in Dog-2. In kind it is functional, Canis lupus familiaris. The method, boiled down:
as §1

For data set [3], the system named is Canis familiaris. Kind of data set: Inhibition of cholesterol synthesis in cholestyramine-primed dogs at 4 mg/kg per day dose in Dog-3:
In kind it is functional, Canis lupus familiaris. In a few lines: as §1

Data set [4] is described as follows: Relative potency with respect to compactin. It counts as ADME.
The target in data set [5] is T1, 3-hydroxy-3-methylglutaryl-coenzyme A reductase (Rattus norvegicus, UniProt P51639).
T1 sequence (P51639 whole entry): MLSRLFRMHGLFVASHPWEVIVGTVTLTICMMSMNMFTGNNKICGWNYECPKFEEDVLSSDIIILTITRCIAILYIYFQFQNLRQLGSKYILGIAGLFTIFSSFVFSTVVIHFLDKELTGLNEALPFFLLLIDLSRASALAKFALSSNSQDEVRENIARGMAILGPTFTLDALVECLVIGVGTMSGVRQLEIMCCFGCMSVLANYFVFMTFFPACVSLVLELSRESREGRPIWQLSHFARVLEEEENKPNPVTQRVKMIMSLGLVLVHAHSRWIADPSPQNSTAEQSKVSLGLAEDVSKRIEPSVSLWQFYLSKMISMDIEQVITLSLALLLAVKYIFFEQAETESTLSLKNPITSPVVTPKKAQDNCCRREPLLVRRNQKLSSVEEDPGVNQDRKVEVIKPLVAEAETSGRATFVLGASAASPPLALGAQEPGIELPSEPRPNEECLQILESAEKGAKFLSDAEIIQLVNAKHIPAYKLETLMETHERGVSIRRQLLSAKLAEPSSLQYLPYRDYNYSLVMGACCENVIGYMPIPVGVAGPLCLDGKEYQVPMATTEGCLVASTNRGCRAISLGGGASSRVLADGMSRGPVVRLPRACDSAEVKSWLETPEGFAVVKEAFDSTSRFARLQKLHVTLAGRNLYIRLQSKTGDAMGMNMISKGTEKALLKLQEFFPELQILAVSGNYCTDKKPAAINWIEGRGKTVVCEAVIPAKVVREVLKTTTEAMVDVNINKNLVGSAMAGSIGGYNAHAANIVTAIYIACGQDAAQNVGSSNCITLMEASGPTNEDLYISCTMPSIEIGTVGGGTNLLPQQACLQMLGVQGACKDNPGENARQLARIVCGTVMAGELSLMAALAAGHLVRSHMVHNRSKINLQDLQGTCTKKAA
Kind of data set: In vitro ability to inhibit solubilized, partially purified, rat liver HMG-CoA reductase. The method, boiled down:
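Enzyme tested as the sodium salt of the dihydroxy carboxylate form, against solubilized, partially purified rat liver HMG-CoA reductase. Conditions follow a procedure the paper cites from earlier work.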

The species entered for data set [6] is Rattus norvegicus. Kind of data set: The compound was evaluated for acute inhibition of cholesterol synthesis in rat; percent change of [14C]cholesterol. In kind it is functional. The method, boiled down: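 Rats received a single oral dose of 0.45 mg/kg. Synthesis of cholesterol from [14C]acetate was measured at a fixed time after dosing and reported as % change in [14C]cholesterol.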

For data set [7], the system named is Canis familiaris. Kind of data set: Inhibition of cholesterol synthesis in cholestyramine-primed dogs at 4 mg/kg per day dose in Dog 1. In kind it is functional, Canis lupus familiaris. In a few lines: as §1
The subject of data set [8] is Canis familiaris. The data set is described as follows: Inhibition of cholesterol synthesis in cholestyramine-primed dogs at 4 mg/kg per day dose in Dog-3. In kind it is functional, Canis lupus familiaris. In a few lines:
as §1

The subject of data set [9] is Canis familiaris. Kind of data set: Inhibition of cholesterol synthesis in cholestyramine-primed dogs at 4 mg/kg per day dose in Dog 2. It counts as functional, Canis lupus familiaris. The method, boiled down:
as §1

Regarding `CC[C@H](C)C(=O)O[C@H]1C[C@@H](C)C=C2C=C[C@H](C)[C@H](CC[C@@H]3C[C@@H](O)CC(=O)O3)C21` (some centres not stated), the Change in data set [1] is 25%; in data set [2], 38%; in data set [3], 25%.
Compound `CCC(C)(C)C(=O)O[C@H]1C[C@H](C)C(=O)[C@@H]2CC[C@H](C)[C@H](CC[C@@H]3C[C@@H](O)CC(=O)O3)C12` (some centres not stated) came in with a Relative potency in [4] of 63. Besides, in [5], the IC50 amounted to 59 nM. Moreover, the Change in [6] is recorded as -68%.
As for `CCC(C)(C)C(=O)O[C@H]1C[C@H](C)[C@H](O)[C@@H]2CC[C@H](C)[C@H](CC[C@@H]3C[C@@H](O)CC(=O)O3)C12` (some centres not stated), the Relative potency in [4] came to 11.1. In addition, in data set [5], the half-maximal inhibitory concentration (IC50) came to 269 nM.
`CCC(C)(C)C(=O)O[C@H]1CC(C)(C)O[C@@H]2CC[C@H](C)[C@H](CC[C@@H]3C[C@@H](O)CC(=O)O3)C12` (some centres not stated) gave a Relative potency in data set [4] of 70. In addition, the Change in data set [7] is 20%; in [6], -67%. The compound further showed an IC50 in data set [5] of 35 nM.
`CCC(C)(C)C(=O)O[C@H]1C[C@@H](C)[C@@H](O)[C@@H]2CC[C@H](C)[C@H](CC[C@@H]3C[C@@H](O)CC(=O)O3)C12` (some centres not stated) registered a Relative potency in [4] of 73. Further, the Change is listed as 19% in [8] and -37% in data set [6]. For the same compound, in [5], the IC50 worked out at 40.8 nM.
Take `CCC(C)(C)C(=O)O[C@@H](C[C@@H](C)CO)C1[C@H](O)CC[C@H](C)[C@@H]1CC[C@@H]1C[C@@H](O)CC(=O)O1` (some centres not stated): the Relative potency in data set [4] is given as 0.5. Besides, the IC50 in data set [5] stood at 2800 nM.
`CCC(C)(C)C(=O)O[C@H]1C[C@@H](C)[C@@H](OC(=O)NCc2ccccc2)[C@@H]2CC[C@H](C)[C@H](CC[C@@H]3C[C@@H](O)CC(=O)O3)C12` (some centres not stated) gave a Relative potency in data set [4] of 360. Further, in [5], the concentration for half-maximal inhibition (IC50) came out at 5 nM. Also, the Change in data set [6] was -27%.
`CCC(C)(C)C(=O)O[C@H]1C[C@@H](C)[C@@H](OC(=O)N(Cc2ccccc2)Cc2ccccc2)[C@@H]2CC[C@H](C)[C@H](CC[C@@H]3C[C@@H](O)CC(=O)O3)C12` (some centres not stated) displayed a Relative potency in [4] of 94. In data set [5], this compound displayed an IC50 of 16 nM. In addition, the Change in [6] is -4%.
On to `C=C(C)C[C@H](OC(=O)C(C)(C)CC)C1[C@H](O)CC[C@H](C)[C@@H]1CC[C@@H]1C[C@@H](O)CC(=O)O1` (some centres not stated), for which the Relative potency in data set [4] is on record as 0.9. Moreover, the IC50 in data set [5] was found to be 1700 nM.
In data set [4], `CCC(C)(C)C(=O)O[C@H]1C[C@@H](C)[C@@H](OP(=O)(c2ccccc2)c2ccccc2)[C@@H]2CC[C@H](C)[C@H](CC[C@@H]3C[C@@H](O)CC(=O)O3)C12` (some centres not stated) yielded a Relative potency of 300. In data set [5], this compound returned an IC50 of 6 nM. Moreover, the Change in [6] was -27%.
For `CCC(C)(C)C(=O)O[C@H]1C[C@@H](C)[C@@H](OCCc2ccccc2)[C@@H]2CC[C@H](C)[C@H](CC[C@@H]3C[C@@H](O)CC(=O)O3)C12` (some centres not stated), in data set [4], the Relative potency is recorded as 300. In [5], this compound registered an IC50 of 6 nM. In addition, the Change in data set [6] was -39%.
With `CCC(C)(C)C(=O)O[C@H]1C[C@@H](C)CC2CC[C@H](C)[C@H](CC[C@@H]3C[C@@H](O)CC(=O)O3)C21` (some centres not stated), in [4], the Relative potency came out at 138. In [5], this compound gave a concentration for half-maximal inhibition (IC50) of 13 nM.
In data set [4], `CCC(C)(C)C(=O)O[C@H]1C[C@H](C)[C@@H](O)[C@@H]2CC[C@H](C)[C@H](CC[C@@H]3C[C@@H](O)CC(=O)O3)C12` (some centres not stated) came in with a Relative potency of 61. Moreover, the Change was 34% in data set [9] and -54% in [6]. Besides, the concentration for half-maximal inhibition (IC50) in data set [5] was found to be 48.6 nM.
Compound `CCC(C)(C)C(=O)O[C@H]1C[C@@H](C)C(=O)[C@@H]2CC[C@H](C)[C@H](CC[C@@H]3C[C@@H](O)CC(=O)O3)C12` (some centres not stated) had a Relative potency in [4] of 125. It took 34 nM to reach half-maximal inhibition in data set [5] (IC50). Moreover, the Change in [6] is -56%.
For `CCC(C)(C)C(=O)O[C@H]1C[C@@](C)(CSc2ccccc2)O[C@@H]2CC[C@H](C)[C@H](CC[C@@H]3C[C@@H](O)CC(=O)O3)C12` (some centres not stated) the same measures were 258, 6.6 nM and -34%.
`CCC(C)(C)C(=O)O[C@H]1C[C@](C)(CSc2ccccc2)O[C@@H]2CC[C@H](C)[C@H](CC[C@@H]3C[C@@H](O)CC(=O)O3)C12` (some centres not stated) registered a Relative potency in data set [4] of 280. In data set [5], this compound yielded a half-maximal inhibitory concentration (IC50) of 6 nM. Moreover, the Change in data set [6] amounted to 0%.
